Measurements taken from publication PMC12502093 (RSC Advances, 2025).
Converted amounts (≈) assume the structure as drawn.

What was measured:
Cyclin D1 = assay: qRT-PCR gene expression in MCF7 cells: Cyclin D1; format: cell-based, human; conditions: compound at IC50, 48 h, relative to β-Actin, vs control
Procedure, shortened: (§1)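 MCF7 cells (3 × 10^4 per well) were treated 48 h with test compound. Total RNA was column-extracted and reverse-transcribed to first-strand cDNA. SYBR Green qPCR ran 95 °C 10 min, then 40 cycles of 95 °C 15 s, 60 °C 30 s, 72 °C 30 s. Expression was normalised to β-Actin by 2−ΔΔCT relative to untreated control. Data are mean ± SEM; Student's t-test, P < 0.05.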

S. aureus DNA gyrase [1] = target: T1, S. aureus DNA gyrase (Staphylococcus aureus, UniProt P0A0K8); assay: S. aureus DNA gyrase supercoiling assay; format: biochemical
[2] = target: T2, S. aureus topoisomerase IV (Staphylococcus aureus, UniProt P0C1S7); assay: S. aureus topoisomerase IV ATPase assay; format: biochemical
C. albicans ATCC 10231 [3] = assay: Agar well diffusion test; format: cell-based; conditions: AWDT
C. albicans ATCC 10231 [4] = assay: Minimum inhibitory concentration, C. albicans; format: cell-based; conditions: Candida albicans, ATCC10231, read-out: MIC (mg mL^−1)
Procedure, shortened: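 MIC was determined by a previously reported method for compounds selected from the well-diffusion screen and is expressed in mg mL−1. […] For C. albicans, 100 μL of negative cells went onto potato dextrose agar at 25 °C/72 h.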

c-MYC = assay: qRT-PCR gene expression in MCF7 cells: c-MYC; format: cell-based, human; conditions: compound at IC50, 48 h, relative to β-Actin, vs control
Procedure, shortened: as §1

STAT3 [5] = target: STAT3 (Homo sapiens, UniProt P40763); assay: STAT3 tyrosine phosphorylation inhibition; format: biochemical
MCF7 cells = assay: Neutral red uptake cytotoxicity assay, MCF7; format: cell-based, human
Procedure, shortened: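 Neutral red uptake. Log-phase cells were grown in DMEM with 10% FBS at 37 °C, 5% CO2, at 10^4 cells/well. They were exposed 48 h to 12.5, 25, 50 and 100 μM test compound (DMSO final <0.2%), then given neutral red medium for 2 h and washed with DPBS. Dye was extracted with 1% acetic acid/50% ethanol and read at 450/630 nm. IC50 came from log concentration versus intensity, three runs averaged. SI = MDCK IC50 / MCF7 IC50.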

[6] = target: T2, S. aureus topoisomerase IV; assay: S. aureus topoisomerase IV decatenation assay; format: biochemical
BAX = assay: qRT-PCR gene expression in MCF7 cells: BAX; format: cell-based, human; conditions: compound at IC50, 48 h, relative to β-Actin, vs control
Procedure, shortened: as §1

STAT3 [7] = assay: qRT-PCR gene expression in MCF7 cells: STAT3; format: cell-based, human; conditions: compound at IC50, 48 h, relative to β-Actin, vs control
Procedure, shortened: as §1

A. flavus isolate = assay: Agar well diffusion test; format: cell-based; conditions: AWDT
Procedure, shortened: (§2)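 Agar well diffusion. Test compounds were placed in wells on agar inoculated with the reference strain or isolate. After incubation, inhibition zone diameters were measured in mm with a caliper. Runs were in triplicate and the zone averaged. Scale: 0 = no inhibition; 0–6 mm (−); 7–11 mm (+); 12–14 mm (++); 15–17 mm (+++).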

E. coli O157 ATCC 700728 = assay: Agar well diffusion test; format: cell-based; conditions: AWDT
Procedure, shortened: as §2

IL6 = assay: qRT-PCR gene expression in MCF7 cells: IL6; format: cell-based, human; conditions: compound at IC50, 48 h, relative to β-Actin, vs control
Procedure, shortened: as §1

S. aureus DNA gyrase [8] = target: T1, S. aureus DNA gyrase; assay: S. aureus DNA gyrase ATPase assay; format: biochemical
S. aureus ATCC 25923 = assay: Agar well diffusion test; format: cell-based; conditions: AWDT
Procedure, shortened: as §2

T2 sequence (P0C1S7 whole entry, the tested form may be a part): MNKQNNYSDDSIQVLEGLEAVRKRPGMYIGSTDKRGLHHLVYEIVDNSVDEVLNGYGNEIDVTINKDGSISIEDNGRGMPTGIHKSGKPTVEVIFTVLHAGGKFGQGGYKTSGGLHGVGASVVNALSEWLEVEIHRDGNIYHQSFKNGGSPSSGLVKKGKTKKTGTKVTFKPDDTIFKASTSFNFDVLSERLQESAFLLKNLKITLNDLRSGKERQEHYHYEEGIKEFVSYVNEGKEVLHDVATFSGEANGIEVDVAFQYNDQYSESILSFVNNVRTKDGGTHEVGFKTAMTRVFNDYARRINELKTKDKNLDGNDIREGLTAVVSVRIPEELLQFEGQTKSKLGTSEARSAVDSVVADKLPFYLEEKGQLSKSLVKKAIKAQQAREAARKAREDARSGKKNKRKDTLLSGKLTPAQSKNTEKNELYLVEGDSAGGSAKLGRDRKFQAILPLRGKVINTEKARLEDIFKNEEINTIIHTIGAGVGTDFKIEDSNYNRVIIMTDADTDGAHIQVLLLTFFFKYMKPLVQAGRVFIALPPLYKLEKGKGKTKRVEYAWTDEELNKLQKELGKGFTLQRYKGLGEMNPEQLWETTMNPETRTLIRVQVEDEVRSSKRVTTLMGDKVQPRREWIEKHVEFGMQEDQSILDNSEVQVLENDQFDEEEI
T2 sequence (P0C1U9 whole entry partner, the tested form may be a part): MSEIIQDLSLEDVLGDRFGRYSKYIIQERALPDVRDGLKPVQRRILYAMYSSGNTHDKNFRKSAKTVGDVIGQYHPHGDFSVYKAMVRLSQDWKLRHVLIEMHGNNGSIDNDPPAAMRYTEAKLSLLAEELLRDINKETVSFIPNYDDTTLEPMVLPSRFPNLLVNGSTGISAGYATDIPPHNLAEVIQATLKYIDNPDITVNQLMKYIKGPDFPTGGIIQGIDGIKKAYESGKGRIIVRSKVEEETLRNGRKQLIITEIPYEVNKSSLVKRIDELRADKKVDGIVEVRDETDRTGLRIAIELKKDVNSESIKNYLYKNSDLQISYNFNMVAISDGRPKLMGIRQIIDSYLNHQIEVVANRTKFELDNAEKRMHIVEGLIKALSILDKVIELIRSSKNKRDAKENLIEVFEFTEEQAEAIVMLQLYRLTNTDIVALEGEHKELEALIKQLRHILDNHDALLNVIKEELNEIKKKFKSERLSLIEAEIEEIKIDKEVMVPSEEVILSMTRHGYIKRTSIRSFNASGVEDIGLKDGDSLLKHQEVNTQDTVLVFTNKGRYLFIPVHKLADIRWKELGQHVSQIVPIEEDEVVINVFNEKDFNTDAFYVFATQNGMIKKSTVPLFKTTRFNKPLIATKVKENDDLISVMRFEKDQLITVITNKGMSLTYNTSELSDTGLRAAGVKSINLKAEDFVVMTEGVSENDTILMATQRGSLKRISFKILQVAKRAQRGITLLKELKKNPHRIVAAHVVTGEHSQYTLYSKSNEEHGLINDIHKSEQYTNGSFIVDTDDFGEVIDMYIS
T1 sequence (P0A0K8 whole entry): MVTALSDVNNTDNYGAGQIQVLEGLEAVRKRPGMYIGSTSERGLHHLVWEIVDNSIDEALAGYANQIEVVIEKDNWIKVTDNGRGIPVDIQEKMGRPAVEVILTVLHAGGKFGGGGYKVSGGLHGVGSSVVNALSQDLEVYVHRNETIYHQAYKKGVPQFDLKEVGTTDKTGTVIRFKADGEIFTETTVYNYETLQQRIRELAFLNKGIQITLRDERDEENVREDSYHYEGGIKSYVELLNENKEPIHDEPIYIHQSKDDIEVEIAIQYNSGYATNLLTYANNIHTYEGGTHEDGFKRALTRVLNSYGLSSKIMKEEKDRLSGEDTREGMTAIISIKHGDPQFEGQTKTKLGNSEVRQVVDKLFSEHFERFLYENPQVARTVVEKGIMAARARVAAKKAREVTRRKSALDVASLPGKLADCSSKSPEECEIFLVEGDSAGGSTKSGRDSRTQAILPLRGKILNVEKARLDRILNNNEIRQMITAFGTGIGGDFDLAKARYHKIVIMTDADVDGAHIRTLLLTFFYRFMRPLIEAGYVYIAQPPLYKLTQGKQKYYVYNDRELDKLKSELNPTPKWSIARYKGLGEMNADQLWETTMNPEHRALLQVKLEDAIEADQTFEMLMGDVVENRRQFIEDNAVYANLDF
T1 sequence (P20831 whole entry partner): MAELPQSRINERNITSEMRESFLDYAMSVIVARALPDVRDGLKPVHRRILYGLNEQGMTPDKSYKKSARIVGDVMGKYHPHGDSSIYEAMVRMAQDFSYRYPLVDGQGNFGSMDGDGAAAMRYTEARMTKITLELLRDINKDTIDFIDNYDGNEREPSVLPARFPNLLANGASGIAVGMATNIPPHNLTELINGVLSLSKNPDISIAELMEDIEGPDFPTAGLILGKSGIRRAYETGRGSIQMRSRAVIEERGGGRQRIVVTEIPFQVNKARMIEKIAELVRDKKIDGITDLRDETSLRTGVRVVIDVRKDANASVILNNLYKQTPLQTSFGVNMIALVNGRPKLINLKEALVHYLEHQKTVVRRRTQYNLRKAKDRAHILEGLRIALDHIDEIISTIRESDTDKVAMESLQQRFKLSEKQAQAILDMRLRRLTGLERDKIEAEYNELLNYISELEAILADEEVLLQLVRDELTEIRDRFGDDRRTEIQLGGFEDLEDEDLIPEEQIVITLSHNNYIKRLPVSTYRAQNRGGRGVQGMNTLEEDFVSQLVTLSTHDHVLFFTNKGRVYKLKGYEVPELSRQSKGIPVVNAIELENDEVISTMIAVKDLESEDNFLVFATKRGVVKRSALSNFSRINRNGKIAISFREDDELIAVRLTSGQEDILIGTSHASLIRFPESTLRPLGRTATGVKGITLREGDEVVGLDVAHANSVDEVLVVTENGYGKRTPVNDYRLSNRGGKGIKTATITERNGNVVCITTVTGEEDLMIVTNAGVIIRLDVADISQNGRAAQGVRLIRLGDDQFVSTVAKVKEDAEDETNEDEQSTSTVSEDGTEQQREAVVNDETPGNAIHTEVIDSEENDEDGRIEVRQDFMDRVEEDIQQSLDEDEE
STAT3 (Homo sapiens, UniProt P40763), sequence (P40763 whole entry): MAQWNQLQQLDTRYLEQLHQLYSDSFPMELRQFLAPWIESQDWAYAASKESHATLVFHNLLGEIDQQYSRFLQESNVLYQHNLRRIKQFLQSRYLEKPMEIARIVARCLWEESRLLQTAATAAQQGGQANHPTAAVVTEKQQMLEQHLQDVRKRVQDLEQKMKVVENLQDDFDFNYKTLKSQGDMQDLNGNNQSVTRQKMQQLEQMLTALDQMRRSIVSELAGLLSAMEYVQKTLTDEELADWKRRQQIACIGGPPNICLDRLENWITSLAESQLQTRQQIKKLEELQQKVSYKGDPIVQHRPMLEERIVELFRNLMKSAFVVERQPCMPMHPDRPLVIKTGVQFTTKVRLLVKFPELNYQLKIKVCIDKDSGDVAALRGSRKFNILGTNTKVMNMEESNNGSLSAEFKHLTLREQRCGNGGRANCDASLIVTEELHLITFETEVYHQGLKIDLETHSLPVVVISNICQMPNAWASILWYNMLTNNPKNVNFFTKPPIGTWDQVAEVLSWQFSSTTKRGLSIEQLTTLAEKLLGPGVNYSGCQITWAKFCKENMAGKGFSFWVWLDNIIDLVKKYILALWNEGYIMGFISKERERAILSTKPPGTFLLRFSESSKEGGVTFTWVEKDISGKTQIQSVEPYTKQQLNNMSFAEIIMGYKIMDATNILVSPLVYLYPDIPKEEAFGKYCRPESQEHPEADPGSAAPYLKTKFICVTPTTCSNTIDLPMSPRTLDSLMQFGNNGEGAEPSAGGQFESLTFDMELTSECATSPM

CC(=O)c1ccc2cc(S(=O)(=O)Nc3ccc(Br)cc3)ccc2c1 [Compound 5e, 6-Acetyl-N-(4-bromophenyl)naphthalene-2-sulfonamide]
Cyclin D1 gene expression level (Cyclin D1): significant reduction | IC50 (S. aureus DNA gyrase [1]): 21.8 µM | IC50 [2]: 5.96 µM | Activity relative to ciprofloxacin, topoisomerase IV ATPase assay ([2]; S. aureus, less than ciprofloxacin): more than 3 fold | Zone of inhibition, inhibition scale (C. albicans ATCC 10231 [3]; C. albicans ATCC 10231): +++ (15–17 mm (+++)) | Zone of inhibition (C. albicans ATCC 10231 [3]; C. albicans ATCC 10231, average of triplicate): 15 mm | MIC (C. albicans ATCC 10231 [4]): 20 mg/mL (≈ 49.5 mM) | c-MYC gene expression level (c-MYC): significant reduction | IC50 (STAT3 [5]; STAT3 phosphorylation IC50 (μM) (mean ± SD), ELISA, eight dilutions 100-0.03 μM): 3.01 ± 0.06 µM | Potency as STAT3 inhibitor relative to lead compound I (STAT3 [5]; higher potency than compound I): approximately 2 fold | IC50 (MCF7 cells; Homo sapiens, MCF7, 48 h, read-out: IC50 (μM) MCF7): 43.1 µM | (SI) MCF7, selectivity index (MCF7 cells; SI = IC50 MDCK cell/IC50 MCF7 cell): 2.22 | IC50 [6]: 18.9 µM | BAX gene expression level (BAX): significantly increased | STAT3 gene expression level (STAT3 [7]): significant reduction | Zone of inhibition, inhibition scale (A. flavus isolate): + (7–11 mm (+)) | Zone of inhibition (A. flavus isolate; average of triplicate): 11 mm | Zone of inhibition, inhibition scale (E. coli O157 ATCC 700728; E. coli O157 ATCC 700728): ++ (12–14 mm (++)) | Zone of inhibition (E. coli O157 ATCC 700728; E. coli O157 ATCC 700728, average of triplicate): 12 mm | IL6 gene expression level (IL6): significant reduction | IC50 (S. aureus DNA gyrase [8]): 3.04 µM | Zone of inhibition, inhibition scale (S. aureus ATCC 25923; S. aureus ATCC 25923): +++ (15–17 mm (+++)) | Zone of inhibition (S. aureus ATCC 25923; S. aureus ATCC 25923, average of triplicate): 16 mm
